Measurements pooled from the literature.
Compare with care: the assays were run in different laboratories.
Organism: Staphylococcus aureus
Observed: microbial growth

Compound | test | system | setting | MIC
O=C(Nc1c[nH]nc1-c1nc2ccc(CN3CCOCC3)cc2[nH]1)NC1CC1 | – | NCTC8325 | – | > 30 µM
Cc1ccc2nc(-c3ccc(Cl)cc3)[nH]c2c1 | broth dilution | ATCC29213 MSSA | – | 256 µg/mL
O=C(O)CN1C(=O)/C(=C/c2ccc(-c3ccc(N(c4ccccc4)c4ccccc4)cc3)c3ccccc23)NC1=S | broth dilution | ATCC6538 | – | > 1000 µg/mL
C/C=C(\C)c1cc(O)c(C)c(OC(=O)c2c(C)cc(O)c(Cl)c2O)c1 | broth dilution | 6917 | – | 32 µg/mL
CC(=O)NC[C@H]1CN(c2ccc(N3CCOCC3)c(F)c2)C(=O)O1 | broth dilution | MRSA NRS384 USA300 | drug-resistant strain | 2 µg/mL
CN(C)[C@@H]1C(O)=C(C(N)=O)C(=O)[C@@]2(O)C(O)=C3C(=O)c4c(O)cccc4[C@@](C)(O)[C@H]3C[C@@H]12 | – | 147 | clinical isolate | ≤ 0.1 µM
CC(C)Oc1c(NC(=O)c2ccc(NC(=O)[C@H](CC(N)=O)NC(=O)c3ccc(NC(=O)c4ccc(C#N)cc4)cc3)cc2)ccc(C(=O)NC2CCNCC2)c1O | – | ATCC29213 | – | > 64 µg/mL
CCCCCC(=O)Oc1c(C)c(O)c(C(=O)/C=C/c2ccccc2)c(OC)c1C | broth dilution | ATCC25923 | – | > 5000 µg/mL
COc1cc(Nc2ncc(F)c(Nc3ccc4c(n3)N(COP(=O)(O)O)C(=O)C(C)(C)O4)n2)cc(OC)c1OC | – | NCTC8325 | – | > 30 µM
CC(C)(O/N=C(\C(=O)N[C@@H]1C(=O)N2C(C(=O)[O-])=C(C[n+]3ccccc3)CS[C@H]12)c1csc(N)n1)C(=O)O | broth dilution | ATCC25923 | 18 h | 1 µg/mL
CN(C)c1ccc(-c2ccc3cc4c(c(O)c3c2)C(=O)C2=C(O)[C@]3(O)C(=O)C(C(N)=O)=C(O)[C@@H](N(C)C)[C@@H]3C[C@@H]2C4)cc1 | broth dilution | ATCC29213 | – | 32 µg/mL
C=CCn1c(-c2ccc(Cl)c(Cl)c2)nc2ccccc21 | broth dilution | ATCC29213 MSSA | – | 64 µg/mL
C[n+]1c(/C=C/c2ccc(O)cc2)cc(/C=C2\Sc3ccccc3N2CCCN2CCOCC2)c2ccccc21.[I-] | broth dilution | ATCCBAA44 | – | 8 µg/mL
NC(=O)c1ccc(-c2nc(-c3ccccn3)c(-c3ccc4c(c3)OCO4)[nH]2)cc1 | – | NCTC8325 | – | > 30 µM
O=C(CCCCCCCCCC[P+](c1ccccc1)(c1ccccc1)c1ccccc1)Nc1ccc(O)c(O)c1.[Br-] | broth dilution | ATCC43300 MRSA | 18 h | 16 µg/mL
COc1cc2c(N3CCN(C(=O)Nc4ccc(OC(C)C)cc4)CC3)ncnc2cc1OCCCN1CCCCC1 | – | NCTC8325 | – | > 30 µM
COc1ccc2c(c1)CCc1c(C(=O)NCCc3nc4cc(C)ccc4[nH]3)n[nH]c1-2 | – | – | – | > 128 µg/mL
O=C(Nc1ccc(Cl)c(C(F)(F)F)c1)Nc1cccc2c1OC(F)(F)O2 | – | NCTC8325 | – | 0.5 µM
O=C1NC(=S)N/C1=C\c1ccc(-c2ccc(N(c3ccccc3)c3ccccc3)cc2)c2ccccc12 | broth dilution | ATCC6538 | – | > 1000 µg/mL
O=C(O)c1cn(C2CC2)c2cc(N3CCNCC3)c(F)cc2c1=O | broth dilution | ATCC29213 MSSA | – | 8 µg/mL
COc1ccc(-c2ccc3c(N4CCOC[C@@H]4C)nc(N4CCOC[C@@H]4C)nc3n2)cc1CO | – | NCTC8325 | – | > 30 µM
